Experimental data from ChEMBL document CHEMBL1149768, “Novel Pd(II) complexes of 1-N-substituted 3-phenyl-2-pyrazoline derivatives and evaluation of antiamoebic activity” (Eur J Med Chem, 2008).

tested on: Entamoeba histolytica; assay: Antiamoebic activity against Entamoeba histolytica HM1 IMSS after 72 hrs by serial dilution method; type: functional, organism-based
How it was run: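 Compounds were dissolved in DMSO and diluted in medium to 1 mg/mL, then to 0.1 mg/mL, with two-fold serial dilutions in microplate wells. Metronidazole was the standard. Each well got 1.7 × 10⁴ trophozoites, was gassed with N₂ and held at 37 °C for 72 h. Plates were methanol-fixed, eosin-stained and solubilised in 0.1 N NaOH, and OD was read at 490 nm. IC50 came from linear regression of % inhibition versus log dose.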

Compound	IC50 [µM]
Cc1ccccc1NC(=S)N1CC(C)C(c2ccccc2)=N1 (stereo not given)	4.57
CC(C)CNC(=S)N1CC(C)C(c2ccccc2)=N1 (stereo not given)	9.13
CC(C)NC(=S)N1CC(C)C(c2ccccc2)=N1 (stereo not given)	15.2
CC1CN(C(=S)NC2CCCCC2)N=C1c1ccccc1 (stereo not given)	6.63
CC1CN(C(=S)NC2CCCCCCC2)N=C1c1ccccc1 (stereo not given)	2.32

More lines, in order of falling IC50, values ahead:

IC50 [µM]	Compound
10.3	CC1CN(C(N)=S)N=C1c1ccccc1 (stereo not given)
8.75	CC1CN(C(=S)NC2CCCC2)N=C1c1ccccc1 (stereo not given)
8.69	CC1CN(C(=S)N2CCN(c3ccccc3)CC2)N=C1c1ccccc1 (stereo not given)
4.62	CC1CN(C(=S)NCc2ccccc2Cl)N=C1c1ccccc1 (stereo not given)
4.32	CCCCNC(=S)N1CC(C)C(c2ccccc2)=N1 (stereo not given)
